Laboratory results from ChEMBL document CHEMBL1149897, “Acylated triterpenoid saponins from Schima noronhae and their cell growth inhibitory activity” (J Nat Prod, 2008).
Activity calls are given as the source filed them. The calls are words filed in the database; no cut-off is given here.

Legend:
Type in all cases: functional, cell-based
HT-29 = experiment: Cytotoxicity against human HT29 cells after 24 hrs by fluorometric microculture assay; conditions: HT-29, 24 h
HCT-116 = experiment: Cytotoxicity against human HCT116 cells after 24 hrs by fluorometric microculture assay; conditions: HCT-116, 24 h
DLD-1 = experiment: Cytotoxicity against human DLD1 cells after 24 hrs by fluorometric microculture assay
In short: (§1)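 DLD1 grown in RPMI 1640 with 10% FBS; HeLa in IMDM with 5% FBS; both at 37 °C, 5% CO2. Cells (6 × 10^3 per well) exposed to a range of compound concentrations for 24 h at 37 °C. Medium then removed and viability read by FMCA on a fluorescence plate reader as percent of control-well fluorescence. IC50 derived; triplicate experiments.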

HeLa = experiment: Cytotoxicity against human HeLa cells after 24 hrs by fluorometric microculture assay; in short: as §1

SMILES	IC50 (HT-29) [µg/mL]	IC50 (HCT-116) [µg/mL]	Activity (DLD-1)	IC50 (HeLa) [µM]
C/C=C(/C)C(=O)O[C@H]1[C@H](O)C(C)(C)C[C@H]2C3=CC[C@@H]4[C@@]5(C)CC[C@H](O[C@@H]6O[C@H](C(=O)O)[C@@H](O)[C@H](O)[C@H]6O[C@@H]6O[C@@H](C)[C@H](O)[C@@H](O)[C@H]6O)C(C)(C)[C@@H]5CC[C@@]4(C)[C@]3(C)[C@@H](O)[C@@H](O)[C@]21COC(C)=O	> 40	> 40		
C/C=C(/C)C(=O)O[C@H]1CC(C)(C)C[C@H]2C3=CC[C@@H]4[C@@]5(C)CC[C@H](O[C@@H]6O[C@H](C(=O)O)[C@@H](O)[C@H](O[C@@H]7O[C@H](CO)[C@H](O[C@@H]8O[C@@H](C)[C@H](O)[C@@H](O)[C@H]8O)[C@H](O)[C@H]7O)[C@H]6O[C@@H]6O[C@H](CO)[C@@H](O)[C@H](O)[C@H]6O)C(C)(C)[C@@H]5CC[C@@]4(C)[C@]3(C)[C@@H](O)[C@@H](O)[C@@]12CO			Active	5.5
C/C=C(/C)C(=O)O[C@H]1CC(C)(C)C[C@H]2C3=CC[C@@H]4[C@@]5(C)CC[C@H](O[C@@H]6O[C@H](C(=O)O)[C@@H](O)[C@H](O[C@@H]7O[C@H](CO)[C@H](O[C@@H]8O[C@@H](C)[C@H](O)[C@@H](O)[C@H]8O)[C@H](O)[C@H]7O)[C@H]6O[C@@H]6O[C@H](CO)[C@@H](O)[C@H](O)[C@H]6O)C(C)(C)[C@@H]5CC[C@@]4(C)[C@]3(C)CC[C@@]12CO			Active	3.8
C/C=C(/C)C(=O)O[C@H]1[C@H](O)C(C)(C)C[C@H]2C3=CC[C@@H]4[C@@]5(C)CC[C@H](O[C@@H]6O[C@H](C(=O)O)[C@@H](O)[C@H](O)[C@H]6O[C@@H]6O[C@@H](C)[C@H](O)[C@@H](O)[C@H]6O)C(C)(C)[C@@H]5CC[C@@]4(C)[C@]3(C)[C@@H](O)[C@@H](O)[C@]21CO	> 40	> 40		
C/C=C(/C)C(=O)O[C@H]1[C@H](OC(C)=O)C(C)(C)C[C@H]2C3=CC[C@@H]4[C@@]5(C)CC[C@H](O[C@@H]6O[C@H](C(=O)O)[C@@H](O)[C@H](O)[C@H]6O[C@@H]6O[C@@H](C)[C@H](O)[C@@H](O)[C@H]6O)C(C)(C)[C@@H]5CC[C@@]4(C)[C@]3(C)[C@@H](O)[C@@H](O)[C@]21CO	> 40	> 40		
